Laboratory results: ChEMBL document CHEMBL2440012, “Design, synthesis and anticonvulsant properties of new N-Mannich bases derived from 3-phenylpyrrolidine-2,5-diones” (Bioorg Med Chem, 2013)
Activity calls are given as the source filed them. The rule behind the calls is not given here.

test system: Mus musculus; test: Anticonvulsant activity in albino CF1 mouse assessed as protection against maximal electroshock-induced seizures at 300 mg/kg, ip measured after 4 hrs; assay type: functional, organism-based; set-up: dose 300 mg/kg; conditions: not given
Outline: (§1)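 Male CF-1 mice given ip suspension in 0.5% methylcellulose/water at 30, 100 and 300 mg/kg; MES, scPTZ (pentylenetetrazole 85 mg/kg sc, CD97 dose for clonic seizures ≥5 s) and rotarod (inability to hold balance 1 min in each of three trials) assessed at 0.5 and 4 h; value is minimum dose active in half or more animals.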

| Compound | Activity |
| --- | --- |
| O=C1CC(c2cccc(Cl)c2)C(=O)N1CN1CCN(c2ccccc2Cl)CC1 (racemic) | inactive |
| O=C1CC(c2cccc(Cl)c2)C(=O)N1CN1CCN(c2cccc(Cl)c2)CC1 (racemic) | inactive |
| COc1ccccc1N1CCN(CN2C(=O)CC(c3cccc(Cl)c3)C2=O)CC1 (racemic) | inactive |
| O=C1CC(c2ccc(Cl)cc2)C(=O)N1CN1CCN(c2ccccc2Cl)CC1 (racemic) | inactive |
| O=C1CC(c2ccc(Cl)cc2)C(=O)N1CN1CCN(c2ccc(Cl)cc2)CC1 (racemic) | inactive |
| O=C1CC(c2ccccc2)C(=O)N1CN1CCN(C2CCCCC2)CC1 (racemic) | inactive |

test system: Mus musculus; test: Anticonvulsant activity in albino CF1 mouse assessed as protection against subcutaneous pentylenetetrazole-induced convulsion at 300 mg/kg, ip measured after 0.5 hrs; assay type: functional, organism-based; set-up: dose 300 mg/kg; conditions: not given; outline: as §1

| Compound | Activity |
| --- | --- |
| O=C1CC(c2cccc(Cl)c2)C(=O)N1CN1CCN(c2ccccc2Cl)CC1 (racemic) | inactive |
| O=C1CC(c2cccc(Cl)c2)C(=O)N1CN1CCN(c2cccc(Cl)c2)CC1 (racemic) | inactive |
| COc1ccccc1N1CCN(CN2C(=O)CC(c3cccc(Cl)c3)C2=O)CC1 (racemic) | inactive |
| O=C1CC(c2ccc(Cl)cc2)C(=O)N1CN1CCN(c2ccccc2Cl)CC1 (racemic) | inactive |
| O=C1CC(c2ccc(Cl)cc2)C(=O)N1CN1CCN(c2ccc(Cl)cc2)CC1 (racemic) | inactive |
| O=C1CC(c2ccccc2)C(=O)N1CN1CCN(C2CCCCC2)CC1 (racemic) | inactive |

test system: Mus musculus; test: Anticonvulsant activity in albino CF1 mouse assessed as protection against maximal electroshock-induced seizures at 300 mg/kg, ip measured after 0.5 hr; assay type: functional, organism-based; set-up: dose 300 mg/kg; conditions: not given; outline: as §1

| Compound | Activity |
| --- | --- |
| O=C1CC(c2cccc(Cl)c2)C(=O)N1CN1CCN(c2ccccc2Cl)CC1 (racemic) | inactive |
| O=C1CC(c2cccc(Cl)c2)C(=O)N1CN1CCN(c2cccc(Cl)c2)CC1 (racemic) | inactive |
| COc1ccccc1N1CCN(CN2C(=O)CC(c3cccc(Cl)c3)C2=O)CC1 (racemic) | inactive |
| O=C1CC(c2ccc(Cl)cc2)C(=O)N1CN1CCN(c2ccccc2Cl)CC1 (racemic) | inactive |
| O=C1CC(c2ccc(Cl)cc2)C(=O)N1CN1CCN(c2ccc(Cl)cc2)CC1 (racemic) | inactive |
| O=C1CC(c2ccccc2)C(=O)N1CN1CCN(C2CCCCC2)CC1 (racemic) | inactive |

test system: Mus musculus; test: Neurotoxicity in albino CF1 mouse assessed as minimum motor impairment at 300 mg/kg, ip measured after 0.5 hr by rotorod test; assay type: toxicity, organism-based; set-up: dose 300 mg/kg, route intraperitoneal; conditions: in vivo; outline: as §1

| Compound | Activity |
| --- | --- |
| O=C1CC(c2cccc(Cl)c2)C(=O)N1CN1CCN(c2ccccc2Cl)CC1 (racemic) | Non-toxic |
| O=C1CC(c2cccc(Cl)c2)C(=O)N1CN1CCN(c2cccc(Cl)c2)CC1 (racemic) | Non-toxic |
| O=C1CC(c2ccc(Cl)cc2)C(=O)N1CN1CCN(c2ccc(Cl)cc2)CC1 (racemic) | Non-toxic |
| O=C1CC(c2ccccc2)C(=O)N1CN1CCN(C2CCCCC2)CC1 (racemic) | Non-toxic |

test system: Mus musculus; test: Neurotoxicity in ip dosed albino CF1 mouse assessed as minimum motor impairment in half or more animals measured after 0.5 hrs by rotorod test; assay type: toxicity, organism-based; conditions: in vivo; outline: as §1

| Compound | MED |
| --- | --- |
| COc1ccccc1N1CCN(CN2C(=O)CC(c3cccc(Cl)c3)C2=O)CC1 (racemic) | 300 mg/kg |
| O=C1CC(c2ccc(Cl)cc2)C(=O)N1CN1CCN(c2ccccc2Cl)CC1 (racemic) | 300 mg/kg |

test system: Mus musculus; test: Neurotoxicity in albino CF1 mouse assessed as minimum motor impairment at 300 mg/kg, ip measured after 4 hrs by rotorod test; assay type: toxicity, organism-based; set-up: dose 300 mg/kg, route intraperitoneal; conditions: in vivo; outline: as §1

| Compound | Activity |
| --- | --- |
| O=C1CC(c2cccc(Cl)c2)C(=O)N1CN1CCN(c2ccccc2Cl)CC1 (racemic) | Non-toxic |
| O=C1CC(c2cccc(Cl)c2)C(=O)N1CN1CCN(c2cccc(Cl)c2)CC1 (racemic) | Non-toxic |
| O=C1CC(c2ccc(Cl)cc2)C(=O)N1CN1CCN(c2ccc(Cl)cc2)CC1 (racemic) | Non-toxic |
| O=C1CC(c2ccccc2)C(=O)N1CN1CCN(C2CCCCC2)CC1 (racemic) | Non-toxic |

test system: Mus musculus; test: Anticonvulsant activity in albino CF1 mouse assessed as protection against subcutaneous pentylenetetrazole-induced convulsion at 300 mg/kg, ip measured after 4 hrs; assay type: functional, organism-based; set-up: dose 300 mg/kg; conditions: not given; outline: as §1

| Compound | Activity |
| --- | --- |
| O=C1CC(c2cccc(Cl)c2)C(=O)N1CN1CCN(c2ccccc2Cl)CC1 (racemic) | inactive |
| O=C1CC(c2cccc(Cl)c2)C(=O)N1CN1CCN(c2cccc(Cl)c2)CC1 (racemic) | inactive |
| COc1ccccc1N1CCN(CN2C(=O)CC(c3cccc(Cl)c3)C2=O)CC1 (racemic) | inactive |
| O=C1CC(c2ccc(Cl)cc2)C(=O)N1CN1CCN(c2ccccc2Cl)CC1 (racemic) | inactive |
| O=C1CC(c2ccc(Cl)cc2)C(=O)N1CN1CCN(c2ccc(Cl)cc2)CC1 (racemic) | inactive |
| O=C1CC(c2ccccc2)C(=O)N1CN1CCN(C2CCCCC2)CC1 (racemic) | inactive |

test system: Mus musculus; test: Neurotoxicity in ip dosed albino CF1 mouse assessed as minimum motor impairment in half or more animals measured after 4 hrs by rotorod test; assay type: toxicity, organism-based; conditions: in vivo; outline: as §1

| Compound | MED |
| --- | --- |
| COc1ccccc1N1CCN(CN2C(=O)CC(c3cccc(Cl)c3)C2=O)CC1 (racemic) | 300 mg/kg |
| O=C1CC(c2ccc(Cl)cc2)C(=O)N1CN1CCN(c2ccccc2Cl)CC1 (racemic) | 300 mg/kg |
